Experimental data of several laboratories.
Compare with care: the assays were run in different laboratories.
Organism: Human immunodeficiency virus 1
Observed: viral replication

O=c1oc2c(O)c(O)cc3c(=O)oc4c(O)c(O)cc1c4c23
IC50 (inhibitor; CEM-GFP; 8 days): 73 µg/mL

COc1cc(F)ccc1-c1ncnc(Nc2cccc(C[S@](C)(=N)=O)c2)n1
EC50 (inhibitor; human PBMC; 6 days): 3.4 µM

C[C@@H](O[C@H]1OCCN(Cc2n[nH]c(=O)[nH]2)[C@H]1c1ccc(F)cc1)c1cc(C(F)(F)F)cc(C(F)(F)F)c1
IC50 (inhibitor, ELISA; human PBMC, BAL): 6400 nM

O=c1[nH]cc(C(c2cccc(C(c3c[nH]c(=O)[nH]c3=O)c3c[nH]c(=O)[nH]c3=O)c2)c2c[nH]c(=O)[nH]c2=O)c(=O)[nH]1
inhibition (inhibitor, ELISA; 1 µg/mL): 20%

CCOC(=O)c1cccc(Cn2ccc3ccc(-c4ccc5ccn(Cc6cccc(C(=O)O)c6)c5c4)cc32)c1
IC90 (inhibitor; MAGI, BAL): 28.9 µM

Cc1nc(C(CN)NC(=O)C(=O)Nc2ccc3c(c2)OCO3)sc1CO (stereo not shown)
IC50 (ELISA; MT2): > 79000 nM

O=C1C[C@@H](c2ccc(O)cc2)Oc2cc(O)cc(O)c21
EC50 (inhibitor; human PBMC; 6 days): > 30 µM

O=C(O)c1cc(F)cc(Cn2ccc3ccc(-c4ccc5ccn(Cc6cccc(OC(F)(F)F)c6)c5c4)cc32)c1
IC50 (inhibitor; BAL): 1400 nM

CC(C)(C)NC(=O)[C@@H]1C[C@@H]2CCCC[C@@H]2CN1C[C@@H](O)[C@H](Cc1ccccc1)NC(=O)[C@H](CC(N)=O)NC(=O)c1ccc2ccccc2n1
IC50 (MT2): 19 nM

CN1CC[C@H](c2c(O)cc(O)c3c(=O)cc(-c4ccccc4Cl)oc23)[C@H](O)C1
EC50 (inhibitor; human PBMC; 6 days): 0.02 µM

CC(C)(C)NC(=O)[C@@H]1C[C@@H]2CCCC[C@@H]2CN1C[C@@H](O)[C@H](Cc1ccccc1)NC(=O)[C@H](CC(N)=O)NC(=O)c1ccc2ccccc2n1
IC50 (inhibitor; T-lymphoid): 21 nM

C[N+](C)(C)CCCn1c(=O)c2cc(Br)c3c(=O)n(CCC[N+](C)(C)C)c(=O)c4c5[nH]c6ccccc6[nH]c5c(c1=O)c2c34
IC50 (TZM-bl, NL43; 48 h): > 5000 nM

Cc1cn([C@H]2C[C@H](N=[N+]=[N-])[C@@H](CO)O2)c(=O)[nH]c1=O
IC50 (inhibitor, luciferase; TZM-bl; 48 h): 0.043 µg/mL

OCc1cc(C(O)CNCCCCCCOCCCCc2ccccc2)ccc1O (stereo not shown)
EC50 (inhibitor; TZM-bl): 20 µM

O=C(O)c1cc(O)c(O)c(O)c1
IC50 (inhibitor; CEM-GFP; 8 days): 0.19 µg/mL

Cc1cn([C@H]2C[C@H](N=[N+]=[N-])[C@@H](CO)O2)c(=O)[nH]c1=O
IC50 (inhibitor, ELISA; human PBMC, NL43; 7 days): 5 nM
